Source: ChEMBL document CHEMBL1269007, “Synthesis and biological evaluation of Apogossypolone derivatives as pan-active inhibitors of antiapoptotic B-cell lymphoma/leukemia-2 (Bcl-2) family proteins” (J Med Chem, 2010)
The source made the active and inactive calls. The calls are words filed in the database; no cut-off is given here.

Key:
Bcl-2-like protein 1 [1] = target: T1, Bcl-2-like protein 1 (Homo sapiens, UniProt Q07817); assay: Binding affinity Bcl-xL at 200 uM by one-dimensional 1H nuclear magnetic resonance spectroscopy
[2] = Cytotoxicity against human H1299 cells expressing high level of Mcl-1 after 72 hrs by ATP-LITE assay; format: functional, cell-based; conditions: NCI-H1299, 72 h
Method in brief: (§1)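 Cells seeded in […] or RPMI1640 with 5 mM L-glutamine, 5% FBS, penicillin/streptomycin; H460 and H1299 at 2000, PC3 at 3000 cells/well. Compounds in 0.1% DMSO final added 24 h after seeding into fresh 5% serum medium; viability by ATP-LITE luminescence after 72 h, normalised to DMSO-treated cells.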

Bcl-2-like protein 1 [3] = target: T1, Bcl-2-like protein 1; assay: Displacement of F-BakBH3 from Bcl-xL after 30 mins by fluorescence polarization assay
Method in brief: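 GST-Bcl-XL ΔTM (100 nM) preincubated with varying compound concentrations in PBS pH 7.4 for 10 min at room temperature. FITC-labelled Bak BH3 peptide (2.5 μL of 100 nM stock) then added. Polarization read at 480/535 nm after 30 min at room temperature. Wild-type and mutant Bak BH3 peptides served as plate controls. IC50 from sigmoidal dose-response fit; mean of three independent experiments ± SE.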

Bcl-2-related protein A1 = target: T2, Bcl-2-related protein A1 (Homo sapiens, UniProt Q16548); assay: Displacement of F-BakBH3 from Bfl-1 after 30 mins by fluorescence polarization assay
T2 sequence (Q16548 whole entry): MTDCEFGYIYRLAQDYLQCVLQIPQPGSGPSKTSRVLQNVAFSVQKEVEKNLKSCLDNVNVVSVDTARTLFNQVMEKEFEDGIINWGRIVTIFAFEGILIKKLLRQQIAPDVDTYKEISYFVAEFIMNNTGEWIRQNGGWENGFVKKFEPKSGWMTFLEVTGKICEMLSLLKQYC

[4] = Metabolic stability of the compound in rat plasma after 40 mins; format: ADME, cell-free; conditions: read-out: Stability
[5] = Metabolic stability of the compound in rat microsomes after 40 mins; format: ADME, Microsome; conditions: read-out: Stability
Mus musculus [6] = assay: Reduction of spleen weight in ip dosed human Bcl2 expressing B6 transgenic BALB/c mouse administered as single dose after 24 hrs; format: functional, organism-based
Mus musculus [7] = assay: Toxicity in human Bcl2 expressing B6 transgenic BALB/c mouse assessed as mortality at 60 umol/kg, ip administered as single dose after 24 hrs; format: organism-based; conditions: in vivo
Method in brief: (§2)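 Age- and sex-matched B6 Bcl2 transgenic mice (human BCL-2/IgH minigene on Balb/c background, no aggressive lymphoma yet) given a single i.p. injection of compound in 500 μL ethanol:Cremophor EL:saline 10:10:80. Controls received vehicle. Animals sacrificed at 24 h with Avertin; spleen removed and weighed.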

Mus musculus [8] = assay: Toxicity in human Bcl2 expressing B6 transgenic BALB/c mouse assessed as mortality at 30 umol/kg, ip administered as single dose after 24 hrs; format: organism-based; conditions: in vivo; method in brief: as §2
[9] = target: Apoptosis regulator Bcl-2 (Homo sapiens, UniProt P10415); assay: Displacement of FITC-Bim BH3 peptide from Bcl-2 after 10 mins by fluorescence polarization assay
[10] = target: Induced myeloid leukemia cell differentiation protein Mcl-1 (Homo sapiens, UniProt Q07820); assay: Displacement of FITC-Bim BH3 peptide from Mcl-1 after 10 mins by fluorescence polarization assay
[11] = Cytotoxicity against human RS4:11 cells expressing high level of Bcl-2 and Bcl-xL after 24 hrs by annexin V-FITC and propidium iodide staining; conditions: RS4-11, 24 h
PC-3 = assay: Cytotoxicity against human PC3 cells expressing high level of Bcl-xL after 72 hrs by ATP-LITE assay; format: functional, cell-based; conditions: PC-3, 72 h; method in brief: as §1
NCI-H460 = assay: Cytotoxicity against human H460 cells expressing high level of Bcl-2 after 72 hrs by ATP-LITE assay; format: functional, cell-based; conditions: NCI-H460, 72 h; method in brief: as §1
[12] = Cytotoxicity against human RS4:11 cells expressing high level of Bcl-2 and Bcl-xL after 72 hrs by annexin V-FITC and propidium iodide staining; format: functional, cell-based; conditions: RS4-11, 72 h
[13] = Cytotoxicity against human BP3 cells expressing high level of Bfl-1 and Mcl-1 after 24 hrs by annexin V-FITC and propidium iodide staining; conditions: BP3, 24 h
Mus musculus [14] = assay: Reduction of spleen weight in human Bcl2 expressing B6 transgenic BALB/c mouse at 60 umol/kg, ip administered as single dose after 24 hrs; format: functional; set-up: scale not given: the % may be the effect or the level left
Mus musculus [15] = assay: Toxicity in human Bcl2 expressing B6 transgenic BALB/c mouse up to 120 umol/kg, ip administered as single dose after 24 hrs; format: organism-based; conditions: in vivo
Method in brief: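 B6 Bcl-2 transgenic Balb/c mice, age- and sex-matched, given one intraperitoneal dose (60 or 120 μmol/kg, also 30 μmol/kg) in ethanol:Cremophor EL:saline 10:10:80, 500 μL; survival and signs of toxicity observed over 24 h before sacrifice.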

Mus musculus [16] = assay: Toxicity in human PPC1 cells xenografted nude mouse assessed as mortality at 25 mg/kg, ip administered weekly 3 times; format: organism-based, PPC-1; set-up: dose 25 mg/kg, route intraperitoneal; conditions: in vivo
Method in brief: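 PPC-1 flank xenografts (5×10^6 cells s.c.) in female 6-week-old nude mice, size-matched at 200 mm³, 6 per group. Compound given i.p. three times in the first week in ethanol:Cremophor EL:saline 10:10:80 (500 μL); controls got saline. Survival and body weight monitored during week 1.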

Mus musculus [17] = assay: Reduction of spleen weight in human Bcl2 expressing B6 transgenic BALB/c mouse at 30 umol/kg, ip administered as single dose after 24 hrs; format: functional; set-up: scale not given: the % may be the effect or the level left

T1 sequence (Q07817 whole entry): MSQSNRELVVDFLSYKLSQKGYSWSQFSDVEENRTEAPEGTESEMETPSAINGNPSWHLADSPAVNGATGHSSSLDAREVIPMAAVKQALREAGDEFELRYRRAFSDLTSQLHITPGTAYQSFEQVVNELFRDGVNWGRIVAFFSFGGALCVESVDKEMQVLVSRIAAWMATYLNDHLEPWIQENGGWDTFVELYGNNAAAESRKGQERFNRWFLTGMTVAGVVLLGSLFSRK
Apoptosis regulator Bcl-2, sequence (P10415 whole entry): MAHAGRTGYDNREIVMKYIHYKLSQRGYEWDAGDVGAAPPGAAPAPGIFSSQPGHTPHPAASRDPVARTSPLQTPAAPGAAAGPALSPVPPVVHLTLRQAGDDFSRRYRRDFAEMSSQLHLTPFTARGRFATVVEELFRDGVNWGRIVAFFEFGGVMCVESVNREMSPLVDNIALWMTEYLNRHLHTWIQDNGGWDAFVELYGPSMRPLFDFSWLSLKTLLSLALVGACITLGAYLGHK
Induced myeloid leukemia cell differentiation protein Mcl-1, sequence (Q07820 whole entry): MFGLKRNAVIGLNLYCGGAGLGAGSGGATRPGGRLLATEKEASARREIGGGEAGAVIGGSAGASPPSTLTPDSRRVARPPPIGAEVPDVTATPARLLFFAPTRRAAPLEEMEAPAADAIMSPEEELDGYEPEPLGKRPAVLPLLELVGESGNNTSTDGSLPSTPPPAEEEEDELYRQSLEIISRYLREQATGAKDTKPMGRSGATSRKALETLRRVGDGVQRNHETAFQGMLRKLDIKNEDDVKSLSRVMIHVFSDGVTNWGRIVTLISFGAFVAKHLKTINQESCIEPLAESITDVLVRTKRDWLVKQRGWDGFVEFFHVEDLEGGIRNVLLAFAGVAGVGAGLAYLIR

| Structure (SMILES) | Activity (Bcl-2-like protein 1 [1]) | EC50 [2] [nM] | IC50 (Bcl-2-like protein 1 [3]) [nM] | Ki (Bcl-2-like protein 1 [3]) [nM] | IC50 (Bcl-2-related protein A1) [nM] | Ki (Bcl-2-related protein A1) [nM] | remaining at 40 min [4] [%] | remaining at 40 min [5] [%] | Activity (Mus musculus [6]) | IC50 [9] [nM] | Ki [9] [nM] | IC50 [10] [nM] | Ki [10] [nM] | EC50 [11] [µM] | EC50 (PC-3) [nM] | EC50 (NCI-H460) [nM] | EC50 [13] [µM] | also measured |
| --- | --- | --- | --- | --- | --- | --- | --- | --- | --- | --- | --- | --- | --- | --- | --- | --- | --- | --- |
| CC1=C(C2=C(C)C(=O)c3c(cc(O)c(O)c3C(=O)NCC(C)c3ccccc3)C2=O)C(=O)c2cc(O)c(O)c(C(=O)NCC(C)c3ccccc3)c2C1=O (stereo not drawn) | Active | > 30000 | 320 | 210 | 710 | 470 | 91 | 71 | Dose-dependent effect | 230 | 150 | 470 | 310 | > 30 | – | – | – | Activity (Mus musculus [7]): Toxic; Activity (Mus musculus [8]): Non-toxic |
| CC1=C(C2=C(C)C(=O)c3c(cc(O)c(O)c3CCc3ccccc3)C2=O)C(=O)c2cc(O)c(O)c(CCc3ccccc3)c2C1=O | Active | 850 | 1790 | 1200 | 9720 | 6470 | 81 | 89 | Dose-dependent effect | 2570 | 1730 | 1290 | 870 | – | 1400 | 1040 | 8.72 | EC50 [12]: 4.75 µM |
| CC1=C(C2=C(C)C(=O)c3c(cc(O)c(O)c3CCCc3ccc(F)cc3)C2=O)C(=O)c2cc(O)c(O)c(CCCc3ccc(F)cc3)c2C1=O | Active | 1910 | – | – | – | – | – | – | Dose-dependent effect | – | – | – | – | 11.2 | 2620 | 1480 | 14.6 | – |
| CC1=C(C2=C(C)C(=O)c3c(cc(O)c(O)c3CC(C)C)C2=O)C(=O)c2cc(O)c(O)c(CC(C)C)c2C1=O | Active | – | – | 370 | – | 930 | 98 | 69 | Dose-dependent effect | – | 170 | – | 310 | – | – | – | – | Activity (Mus musculus [14]): >30%; Activity (Mus musculus [15]): Non-toxic |
| CC1=C(C2=C(C)C(=O)c3c(cc(O)c(O)c3C(=O)Cc3ccccc3)C2=O)C(=O)c2cc(O)c(O)c(C(=O)Cc3ccccc3)c2C1=O | Active | > 30000 | 340 | 240 | 690 | 460 | – | – | Dose-dependent effect | 220 | 150 | 350 | 230 | – | 5440 | 7380 | 9.58 | EC50 [12]: > 30 µM |
| Cc1cc2c(C(C)C)c(O)c(O)c(C=O)c2c(O)c1-c1c(C)cc2c(C(C)C)c(O)c(O)c(C=O)c2c1O [GOSSYPOL] | – | – | – | – | – | – | – | – | – | – | – | – | – | – | – | – | – | Activity (Mus musculus [16]): Toxic |
| CC1=C(C2=C(C)C(=O)c3c(cc(O)c(O)c3CCCc3ccccc3)C2=O)C(=O)c2cc(O)c(O)c(CCCc3ccccc3)c2C1=O | Active | 1530 | 1440 | 960 | 5270 | 3530 | 87 | 88 | Dose-dependent effect | 2170 | 1450 | 670 | 450 | – | 1300 | 920 | – | EC50 [12]: 3.83 µM |
| CC1=C(C2=C(C)C(=O)c3c(cc(O)c(O)c3Cc3ccc(-c4ccccc4)cc3)C2=O)C(=O)c2cc(O)c(O)c(Cc3ccc(-c4ccccc4)cc3)c2C1=O | Active | 10300 | – | – | – | – | – | – | Dose-dependent effect | – | – | – | – | 1.74 | 2970 | 980 | 0.81 | – |
| CC1=C(C2=C(C)C(=O)c3c(cc(O)c(O)c3CCC3CCCCC3)C2=O)C(=O)c2cc(O)c(O)c(CCC3CCCCC3)c2C1=O | Active | 1320 | 12700 | 8400 | – | – | 74 | 98 | Dose-dependent effect | 6730 | 4470 | 5900 | 3930 | 15.7 | 2400 | 2200 | 15.6 | Activity (Mus musculus [15]): Non-toxic |
| CC1=C(C2=C(C)C(=O)c3c(cc(O)c(O)c3CCc3ccc(OC(F)(F)F)cc3)C2=O)C(=O)c2cc(O)c(O)c(CCc3ccc(OC(F)(F)F)cc3)c2C1=O | Active | 2380 | – | – | – | – | – | – | Dose-dependent effect | – | – | – | – | 7.32 | 8990 | 1440 | 16.1 | – |
| CC1=C(C2=C(C)C(=O)c3c(cc(O)c(O)c3Cc3ccc(Cl)cc3)C2=O)C(=O)c2cc(O)c(O)c(Cc3ccc(Cl)cc3)c2C1=O | Active | – | 150 | 110 | 700 | 470 | – | – | Dose-dependent effect | 340 | 230 | 400 | 270 | – | – | – | – | Activity (Mus musculus [7]): Toxic; Activity (Mus musculus [8]): Non-toxic; Activity (Mus musculus [17]): 76% |
| CC1=C(C2=C(C)C(=O)c3c(cc(O)c(O)c3CCC(C)(C)c3ccccc3)C2=O)C(=O)c2cc(O)c(O)c(CCC(C)(C)c3ccccc3)c2C1=O | Active | 2160 | – | – | – | – | – | – | Dose-dependent effect | – | – | – | – | 15 | 2000 | 1620 | 30 | – |
| CC1=C(C2=C(C)C(=O)c3c(cc(O)c(O)c3CC3CCCC3)C2=O)C(=O)c2cc(O)c(O)c(CC3CCCC3)c2C1=O | Active | 2320 | 2990 | 2000 | – | – | – | – | Dose-dependent effect | 2270 | 1530 | 3080 | 2070 | 9.83 | 5500 | 700 | 12.8 | – |
| CCc1ccc(CCNC(=O)c2c(O)c(O)cc3c2C(=O)C(C)=C(C2=C(C)C(=O)c4c(cc(O)c(O)c4C(=O)NCCc4ccc(CC)cc4)C2=O)C3=O)cc1 | Active | – | 240 | 160 | 1250 | 870 | – | – | Dose-dependent effect | 210 | 140 | 320 | 210 | > 30 | – | – | – | – |
| CC1=C(C2=C(C)C(=O)c3c(cc(O)c(O)c3C(=O)NCc3cccc(C)c3)C2=O)C(=O)c2cc(O)c(O)c(C(=O)NCc3cccc(C)c3)c2C1=O | Active | > 30000 | – | – | – | – | – | – | Dose-dependent effect | – | – | – | – | > 30 | 5440 | 6160 | 21.6 | – |
